# Results as given in BindingDB's records for doi:10.1016/j.bmcl.2009.03.011 (Cytrx, 2009).
# Target: T1, Heat shock factor protein 1 (Homo sapiens, UniProt Q00613)
# T1 sequence (Q00613 whole entry): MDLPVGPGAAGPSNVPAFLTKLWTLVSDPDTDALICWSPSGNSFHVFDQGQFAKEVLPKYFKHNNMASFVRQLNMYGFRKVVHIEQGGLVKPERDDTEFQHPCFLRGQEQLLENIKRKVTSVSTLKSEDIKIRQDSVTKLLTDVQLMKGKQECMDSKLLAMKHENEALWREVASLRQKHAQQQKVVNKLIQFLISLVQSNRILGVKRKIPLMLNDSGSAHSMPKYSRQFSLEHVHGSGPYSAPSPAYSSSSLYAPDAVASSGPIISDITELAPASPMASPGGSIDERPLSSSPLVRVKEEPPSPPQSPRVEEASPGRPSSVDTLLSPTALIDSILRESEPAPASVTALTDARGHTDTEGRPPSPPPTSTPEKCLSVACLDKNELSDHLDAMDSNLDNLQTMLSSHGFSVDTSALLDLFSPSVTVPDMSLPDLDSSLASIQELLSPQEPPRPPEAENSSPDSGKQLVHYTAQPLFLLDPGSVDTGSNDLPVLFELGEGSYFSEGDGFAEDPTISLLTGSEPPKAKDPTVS
# Assay: Transcriptional activation of HSF1 in heat shock stress-induced human HeLa cells assessed as granule formation treated 1 hr before heat shock challenge measured after 2 hrs by immunocytochemical staining
# Summary of the method: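 HeLa cells given compound 1 h, then heat shock at 41 °C for 2 h without recovery; HSF1 immunocytochemical staining, quantified by high-content imaging. Range 0.3–80 µM, twofold dilution, 200-fold overall.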
row,SMILES,EC50
1,CCS(=O)(=O)c1ccc2oc(/C(Cl)=N/OCC(O)CN3CCCCC3)nc2c1 (configuration not stated) [5-(ethylsulfonyl)-N-(2-hydroxy-3-(piperidin-1-yl)propoxy)benzo[d]oxazole-2-carbimidoyl chloride],42.9 µM
2,OC(CO/N=C(\Cl)c1nc2cc(F)ccc2o1)CN1CCCCC1 (configuration not stated) [5-fluoro-N-(2-hydroxy-3-(piperidin-1-yl)propoxy)benzo[d]oxazole-2-carbimidoyl chloride],51.3 µM
3,"CN(C)S(=O)(=O)c1ccc2nc(/C(Cl)=N/OCC(O)CN3CCCCC3)oc2c1 (configuration not stated) [6-(N,N-dimethylsulfamoyl)-N-(2-hydroxy-3-(piperidin-1-yl)propoxy)benzo[d]oxazole-2-carbimidoyl chloride]",41.6 µM
4,OC(CO/N=C(\Cl)c1nc2ccc(F)cc2o1)CN1CCCCC1 (configuration not stated) [6-fluoro-N-(2-hydroxy-3-(piperidin-1-yl)propoxy)benzo[d]oxazole-2-carbimidoyl chloride],29.4 µM
5,CCCN(C[C@H](O)CO/N=C(\Cl)c1nc2ccccc2o1)C(C)C [(S)-N-(2-hydroxy-3-(isopropyl(propyl)amino)propoxy)benzo[d]oxazole-2-carbimidoyl chloride],24.1 µM
6,CC(C)N(CCO)CC(O)CO/N=C(\Cl)c1nc2ccccc2o1 (configuration not stated) [N-(2-hydroxy-3-((2-hydroxyethyl)(isopropyl)amino)propoxy)benzo[d]oxazole-2-carbimidoyl chloride],28.7 µM
7,Cc1ccc2oc(/C(Cl)=N/OCC(O)CN3CCCCC3)nc2c1 (configuration not stated) [N-(2-hydroxy-3-(piperidin-1-yl)propoxy)-5-methylbenzo[d]oxazole-2-carbimidoyl chloride],41.6 µM
8,Cc1ccc2nc(/C(Cl)=N/OCC(O)CN3CCCCC3)oc2c1 (configuration not stated) [N-(2-hydroxy-3-(piperidin-1-yl)propoxy)-6-methylbenzo[d]oxazole-2-carbimidoyl chloride],31 µM
9,OC(CO/N=C(\Cl)c1nc2ccccc2o1)CN1CCCCC1 (configuration not stated) [N-(2-hydroxy-3-(piperidin-1-yl)propoxy)benzo[d]oxazole-2-carbimidoyl chloride],41.7 µM
10,OC(CO/N=C(\Cl)c1nc2ccccc2s1)CN1CCCCC1 (configuration not stated) [N-(2-hydroxy-3-(piperidin-1-yl)propoxy)benzo[d]thiazole-2-carbimidoyl chloride],52.6 µM
11,OC(CO/N=C(\Cl)c1nc2ccccc2s1)CN1CCCC1 (configuration not stated) [N-(2-hydroxy-3-(pyrrolidin-1-yl)propoxy)benzo[d]thiazole-2-carbimidoyl chloride],62.8 µM
12,"CC1CCCC(C)N1CC(O)CO/N=C(\Cl)c1nc2ccccc2o1 (configuration not stated) [N-(3-(2,6-dimethylpiperidin-1-yl)-2-hydroxypropoxy)benzo[d]oxazole-2-carbimidoyl chloride]",32.4 µM
13,OC(CO/N=C(\Cl)c1nc2ccccc2o1)CN1CCCC(F)C1 (configuration not stated) [N-(3-(3-fluoropiperidin-1-yl)-2-hydroxypropoxy)benzo[d]oxazole-2-carbimidoyl chloride],52.6 µM
14,CCN(CC)CC(O)CO/N=C(\Cl)c1nc2ccccc2o1 (configuration not stated) [N-(3-(diethylamino)-2-hydroxypropoxy)benzo[d]oxazole-2-carbimidoyl chloride],27.1 µM
15,CC(C)N(CC(O)CO/N=C(\Cl)c1nc2ccccc2o1)C(C)C (configuration not stated) [N-(3-(diisopropylamino)-2-hydroxypropoxy)benzo[d]oxazole-2-carbimidoyl chloride],25.5 µM
16,CCCN(CCC)CC(O)CO/N=C(\Cl)c1nc2ccccc2o1 (configuration not stated) [N-(3-(dipropylamino)-2-hydroxypropoxy)benzo[d]oxazole-2-carbimidoyl chloride],23.9 µM
17,CCCN(CC)CC(O)CO/N=C(\Cl)c1nc2ccccc2o1 (configuration not stated) [N-(3-(ethyl(propyl)amino)-2-hydroxypropoxy)benzo[d]oxazole-2-carbimidoyl chloride],23 µM

# More lines, now with the values ahead:
row,EC50,SMILES
1,20.2 µM,OC(CO/N=C(\Cl)c1nc2c(F)cccc2o1)CN1CCCCC1 (configuration not stated) [4-fluoro-N-(2-hydroxy-3-(piperidin-1-yl)propoxy)benzo[d]oxazole-2-carbimidoyl chloride]
2,20.9 µM,OC(CO/N=C(\Cl)c1nc2cc(Cl)ccc2o1)CN1CCCCC1 (configuration not stated) [5-chloro-N-(2-hydroxy-3-(piperidin-1-yl)propoxy)benzo[d]oxazole-2-carbimidoyl chloride]
3,22.9 µM,OC(CO/N=C(\Cl)c1nc2ccc(Cl)cc2o1)CN1CCCCC1 (configuration not stated) [6-chloro-N-(2-hydroxy-3-(piperidin-1-yl)propoxy)benzo[d]oxazole-2-carbimidoyl chloride]
4,18.5 µM,OC(CO/N=C(\Cl)c1nc2cccc(F)c2o1)CN1CCCCC1 (configuration not stated) [7-fluoro-N-(2-hydroxy-3-(piperidin-1-yl)propoxy)benzo[d]oxazole-2-carbimidoyl chloride]
5,12.1 µM,"OC(CO/N=C(\Cl)c1nc2c(ccc3ccccc32)o1)CN1CCCCC1 (configuration not stated) [N-(2-hydroxy-3-(piperidin-1-yl)propoxy)naphtho[1,2-d]oxazole-2-carbimidoyl chloride]"
6,17.4 µM,"CC1CC(C)CN(CC(O)CO/N=C(\Cl)c2nc3ccccc3o2)C1 (configuration not stated) [N-(3-(3,5-dimethylpiperidin-1-yl)-2-hydroxypropoxy)benzo[d]oxazole-2-carbimidoyl chloride]"
7,22.8 µM,CC(C)N(CCCF)CC(O)CO/N=C(\Cl)c1nc2ccccc2o1 (configuration not stated) [N-(3-((3-fluoropropyl)(isopropyl)amino)-2-hydroxypropoxy)benzo[d]oxazole-2-carbimidoyl chloride]
8,12.4 µM,CC(C)N(CC(O)CO/N=C(\Cl)c1nc2ccccc2o1)CC1CC1 (configuration not stated) [N-(3-((cyclopropylmethyl)(isopropyl)amino)-2-hydroxypropoxy)benzo[d]oxazole-2-carbimidoyl chloride]
9,20.9 µM,CCCCN(CCCC)CC(O)CO/N=C(\Cl)c1nc2ccccc2o1 (configuration not stated) [N-(3-(dibutylamino)-2-hydroxypropoxy)benzo[d]oxazole-2-carbimidoyl chloride]
10,16.6 µM,CC(C)N(CC(O)CO/N=C(\Cl)c1nc2ccccc2o1)C(C)(C)C (configuration not stated) [N-(3-(tert-butyl(isopropyl)amino)-2-hydroxypropoxy)benzo[d]oxazole-2-carbimidoyl chloride]
